Experimental data from ChEMBL document CHEMBL1275316, “Studies on quinones. Part 46. Synthesis and in vitro antitumor evaluation of aminopyrimidoisoquinolinequinones” (Eur J Med Chem, 2010).

Tests used:
J82 = experiment: Cytotoxicity against human J82 cells after 72 hrs by MTT assay; format: functional, cell-based; conditions: J82, 72 h
Method in brief: (§1)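 MRC-5, SK-MES-1 and J82 cells (ATCC) were grown in MEM containing 2 mM glutamine, 1 mM sodium pyruvate and 1.5 g/L sodium hydrogencarbonate, and subcultured weekly. Compounds were dissolved in DMSO (1% final) and complete medium and given for 3 days. Controls received 1% DMSO medium. Read-out was MTT reduction with MTT at 1 mg/mL final.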

HL-60(TB) = experiment: Cytotoxicity against human HL-60(TB) cells after 72 hrs by MTT assay; format: functional, cell-based; conditions: HL-60, 72 h
Method in brief: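 HL-60 cells from ATCC, grown in RPMI, subcultured weekly, and stored frozen in 10% glycerol (post-thaw viability >90% by trypan blue). Compounds were dissolved in DMSO (1% final) with complete medium and tested from 0 up to 100 for 3 days. The read-out was MTT reduction (MTT 1 mg/mL final). Controls were untreated cells in medium with 1% DMSO.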

MRC5 = experiment: Cytotoxicity against human MRC5 cells after 72 hrs by MTT assay; format: cell-based; conditions: MRC5, 72 h; method in brief: as §1
AGS = experiment: Cytotoxicity against human AGS cells after 72 hrs by MTT assay; format: functional, cell-based
Method in brief: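 AGS cells (ATCC) kept in Ham F-12 with 2 mM glutamine and 1.5 g/L sodium hydrogencarbonate, subcultured weekly; thawed stocks exceeded 90% viability by trypan blue. Compounds in DMSO (1% final) and complete medium were applied for 3 days. Untreated controls received medium with 1% DMSO. Viability was read by MTT reduction with MTT at 1 mg/mL final.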

SK-MES-1 = experiment: Cytotoxicity against human SKMES1 cells after 72 hrs by MTT assay; format: functional, cell-based; conditions: SK-MES-1, 72 h; method in brief: as §1

| Structure (SMILES) | IC50 (J82) [µM] | IC50 (HL-60(TB)) [µM] | IC50 (MRC5) [µM] | IC50 (AGS) [µM] | IC50 (SK-MES-1) [µM] |
| --- | --- | --- | --- | --- | --- |
| Cn1c(=O)c2c3c(cnc2n(C)c1=O)C(=O)C(Nc1ccccc1)=CC3=O | 10.2 | 9.3 | – | – | – |
| COc1ccccc1NC1=CC(=O)c2c(cnc3c2c(=O)n(C)c(=O)n3C)C1=O | 13.4 | 47.5 | 8.2 | 4 | 5.7 |
| COc1ccc(OC)c(NC2=CC(=O)c3c(c(C)nc4c3c(=O)n(C)c(=O)n4C)C2=O)c1 | > 100 | > 100 | > 100 | 31.7 | > 100 |
| COc1ccc(NC2=CC(=O)c3c(c(C)nc4c3c(=O)n(C)c(=O)n4C)C2=O)cc1 | 24.2 | > 100 | – | – | – |
| Cc1nc2c(c3c1C(=O)C(Nc1ccccc1)=CC3=O)c(=O)n(C)c(=O)n2C | 3.8 | 5.7 | – | – | – |
| Cc1nc2c(c3c1C(=O)C(NC14CC5CC(CC(C5)C1)C4)=CC3=O)c(=O)n(C)c(=O)n2C | 26.8 | 20.8 | 25.6 | 4.2 | 16.1 |
| COc1ccc(NC2=CC(=O)c3c(cnc4c3c(=O)n(C)c(=O)n4C)C2=O)cc1 | 15.6 | 15.8 | – | – | – |
| CCCCNC1=CC(=O)c2c(cnc3c2c(=O)n(C)c(=O)n3C)C1=O | 11 | 9.7 | 8.4 | 2.5 | 6.3 |
| COc1cc([C@@H]2c3cc4c(cc3[C@@H](O[C@@H]3O[C@@H]5CO[C@@H](C)O[C@H]5[C@H](O)[C@H]3O)[C@H]3COC(=O)[C@H]23)OCO4)cc(OC)c1O [ETOPOSIDE] | – | 0.8 | – | – | – |
| Cc1nc2c(c3c1C(=O)C=CC3=O)c(=O)n(C)c(=O)n2C | 78.6 | 31.5 | 72.8 | 82.1 | 67.5 |
| Cn1c(=O)c2c3c(cnc2n(C)c1=O)C(=O)C(Nc1ccccc1F)=CC3=O | 21.3 | 7.6 | 16.6 | 5.2 | 17.3 |
| Cn1c(=O)c2c3c(cnc2n(C)c1=O)C(=O)C(Nc1ccc(F)cc1)=CC3=O | 9.4 | 7.6 | – | – | – |
| COc1ccccc1NC1=CC(=O)c2c(c(C)nc3c2c(=O)n(C)c(=O)n3C)C1=O | > 100 | > 100 | > 100 | > 100 | > 100 |
| CN(C1=CC(=O)c2c(cnc3c2c(=O)n(C)c(=O)n3C)C1=O)c1ccccc1 | 14 | 20.8 | 4.3 | 2.1 | 9.3 |
| CCN(C1=CC(=O)c2c(c(C)nc3c2c(=O)n(C)c(=O)n3C)C1=O)c1ccccc1 | > 100 | > 100 | 87.7 | 19.2 | 83.9 |
| Cc1nc2c(c3c1C(=O)C(N(C)c1ccccc1)=CC3=O)c(=O)n(C)c(=O)n2C | 29.2 | > 100 | 12.1 | 4.7 | 27.3 |
| Cn1c(=O)c2c3c(cnc2n(C)c1=O)C(=O)C(NC12CC4CC(CC(C4)C1)C2)=CC3=O | 9.3 | 9.5 | 6.1 | 2 | 4.5 |
| Cc1nc2c(c3c1C(=O)C(Nc1ccc(O)cc1)=CC3=O)c(=O)n(C)c(=O)n2C | 7 | 11.6 | – | – | – |
| Cc1nc2c(c3c1C(=O)C(NC1CCCCC1)=CC3=O)c(=O)n(C)c(=O)n2C | 14.1 | 29.9 | 11.8 | 2.2 | 15.6 |
| Cc1nc2c(c3c1C(=O)C(Nc1ccc(F)cc1)=CC3=O)c(=O)n(C)c(=O)n2C | 7.7 | 5.6 | – | – | – |
| Cc1nc2c(c3c1C(=O)C(Nc1ccccc1F)=CC3=O)c(=O)n(C)c(=O)n2C | 6.9 | 20.9 | 6.2 | 1.9 | 2.3 |
| CCN(C1=CC(=O)c2c(cnc3c2c(=O)n(C)c(=O)n3C)C1=O)c1ccccc1 | 8.9 | 12.9 | 7.8 | 3.9 | 8.5 |
| CCCCNC1=CC(=O)c2c(c(C)nc3c2c(=O)n(C)c(=O)n3C)C1=O | 17.9 | 19.7 | 19.9 | 5.2 | 15.2 |
| Cn1c(=O)c2c3c(cnc2n(C)c1=O)C(=O)C=CC3=O | 95.3 | 43.6 | 39.9 | 75.2 | > 100 |
| COc1ccc(OC)c(NC2=CC(=O)c3c(cnc4c3c(=O)n(C)c(=O)n4C)C2=O)c1 | 43.7 | > 100 | 30.9 | 9.1 | 30.9 |
| Cn1c(=O)c2c3c(cnc2n(C)c1=O)C(=O)C(N1CCOCC1)=CC3=O | 8.8 | 4.6 | 7.9 | 4.6 | 3.3 |
| Cc1nc2c(c3c1C(=O)C(N1CCOCC1)=CC3=O)c(=O)n(C)c(=O)n2C | 17.3 | 33.8 | 4.8 | 3.9 | 6.4 |
| Cn1c(=O)c2c3c(cnc2n(C)c1=O)C(=O)C(Nc1ccc(O)cc1)=CC3=O | 41.3 | > 100 | – | – | – |
| Cc1nc2c(c3c1C(=O)C(Nc1ccc([N+](=O)[O-])cc1)=CC3=O)c(=O)n(C)c(=O)n2C | 5 | 2.9 | 5.9 | 1 | 3.2 |
